KCNQ1 inh – inhibitors of human KCNQ1 potassium channel; P51787; 310,000 compounds, 1.3% hits; CHO-K1 KCNQ1, FluxOR thallium flux fluorescence; active compounds read high; B-score at 10 µM;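 active = compounds whose thallium flux B-score, printed positive for inhibition, exceeds three library SD while starting fluorescence stays within three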;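 also: channel opened by potassium depolarization with thallium stimulus after 20 min compound exposure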
KCNK9 inh – blocks the human KCNK9 two-pore domain potassium channel; AID 488922; HEK293 KCNK9, FluxOR thallium flux fluorescence; active compounds read low; B-score at 10 µM; Q9NPC2; 310,000 compounds, 1.2% hits;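 active = ratio B-score over 3 SD below the library mean, with starting fluorescence within 5 SD of its mean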;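 also: negative B-score means less thallium flux so channel inhibition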
Kir21 block – inhibitors of mouse Kir2.1 inward-rectifier potassium channel | P35561 | B-score at 10 µM | HEK293-Kir2.1, FluxOR thallium flux fluorescence; active compounds read low | 310,000 compounds, 0.85% hits;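 active = fluorescence ratio B-score at or below minus 3 SD of library scores, with starting-brightness B-score within 2 SD, cut at about -4.2 in these data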;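 also: channel flux triggered by added potassium and thallium sulfate stimulus; B-score of peak minus minimum fluorescence over baseline after thallium stimulus; more negative B-score means stronger Kir2.1 block with less thallium influx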
KCNK3 block – human KCNK3 channel inhibition, primary screen; O14649; CHO-KCNK3 thallium flux, FluxOR fluorescence; active compounds read low; B-score at 10 µM; 340,000 compounds, 0.84% hits; AID 602410;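 active = B-score under library mean minus 4 SD, starting fluorescence ratio at most library mean plus 5 SD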;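 also: more negative B-score means stronger inhibition of thallium flux through KCNK3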
hERG rescue – hERG (human) protection from proarrhythmic block | activation (rescue from dofetilide block), less the hit threshold, % at 10 µM | CHO-hERG, FluxOR thallium flux, dofetilide IC70 present | 310,000 compounds, 0.51% hits;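 active = activation above the mean of controls blocked by dofetilide plus 5 SD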;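 also: thallium influx through hERG after potassium depolarization seen as dye fluorescence rise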
Target sequence (Q12809 whole entry, looked up): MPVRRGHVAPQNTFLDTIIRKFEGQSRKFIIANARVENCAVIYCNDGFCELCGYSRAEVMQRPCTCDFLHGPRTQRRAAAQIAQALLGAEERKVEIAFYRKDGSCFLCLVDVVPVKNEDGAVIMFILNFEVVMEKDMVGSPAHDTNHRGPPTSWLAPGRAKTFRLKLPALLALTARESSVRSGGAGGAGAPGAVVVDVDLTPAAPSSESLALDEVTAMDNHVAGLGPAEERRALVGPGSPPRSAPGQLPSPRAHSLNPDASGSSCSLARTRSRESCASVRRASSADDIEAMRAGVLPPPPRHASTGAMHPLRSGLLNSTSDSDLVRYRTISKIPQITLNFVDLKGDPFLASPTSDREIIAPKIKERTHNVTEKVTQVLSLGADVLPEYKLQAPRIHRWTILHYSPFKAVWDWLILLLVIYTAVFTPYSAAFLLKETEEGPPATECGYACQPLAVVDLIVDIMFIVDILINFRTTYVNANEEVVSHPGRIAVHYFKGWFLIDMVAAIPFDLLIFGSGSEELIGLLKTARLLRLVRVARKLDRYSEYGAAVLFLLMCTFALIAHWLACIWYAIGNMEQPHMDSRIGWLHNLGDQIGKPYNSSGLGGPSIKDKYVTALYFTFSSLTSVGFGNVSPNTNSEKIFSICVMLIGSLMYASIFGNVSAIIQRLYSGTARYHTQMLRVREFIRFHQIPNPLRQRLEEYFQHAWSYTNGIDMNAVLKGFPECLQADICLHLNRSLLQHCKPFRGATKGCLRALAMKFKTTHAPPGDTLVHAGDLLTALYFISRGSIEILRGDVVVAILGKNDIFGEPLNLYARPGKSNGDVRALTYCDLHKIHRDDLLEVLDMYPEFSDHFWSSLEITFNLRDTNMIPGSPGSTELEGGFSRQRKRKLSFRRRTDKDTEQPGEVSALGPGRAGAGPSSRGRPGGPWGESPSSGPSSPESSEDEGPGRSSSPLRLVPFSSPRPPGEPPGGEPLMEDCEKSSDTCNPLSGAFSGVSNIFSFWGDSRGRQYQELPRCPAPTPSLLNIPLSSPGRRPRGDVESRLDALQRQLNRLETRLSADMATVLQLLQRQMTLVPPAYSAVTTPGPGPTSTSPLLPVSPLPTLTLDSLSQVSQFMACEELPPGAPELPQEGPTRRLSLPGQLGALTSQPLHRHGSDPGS
KCNQ1 pot – human KCNQ1 channel potentiation or activation. CHO-K1 KCNQ1, thallium flux FluxOR fluorescence; active compounds read high. 310,000 compounds, 0.35% hits. AID 2648. B-score at 10 µM. P51787;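 active = fluorescence ratio B-score, a plate-corrected score, at least three library SD, with initial intensity B-score within 5 SD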
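assay system = KCNQ1-transfected CHO-K1 cells | medium = assay buffer with matched DMSO | probe or stimulus = depolarizing K+/Tl+ stimulus, K2SO4 and Tl2SO4 each 12.5 mM in 5x stock | dosing = single dose | incubation = dye 90 min, compound 20 min, room temperature | detection = kinetic FluxOR fluorescence, 10 s baseline plus 110 s post-stimulus | evaluation = ratio B score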
KCNK9 block conf – confirmation of human KCNK9 potassium channel inhibitors; AID 492992; HEK293 KCNK9 cells, FluxOR thallium flux fluorescence; 4,900 compounds, 43% hits; shares compounds with KCNK9 inh; inhibition, % at 10 µM;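 active = thallium signal inhibited by more than 5 SD of the compound-free buffer control wells, on both duplicate plates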;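 also: 0% = assay buffer control wells without compound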
Kir21 sel – selectivity of KCNK9 modulators against mouse Kir2.1. shares compounds with KCNK9 inh. Kir2.1 cells, FluxOR thallium flux fluorescence. inhibition, % at 10 µM. 4,900 compounds, 4% hits. AID 492993;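 active = thallium signal drop more than 5 SD beyond the mean of the no-compound control wells, seen in both duplicate plates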;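 also: signal is fluorescence rise after thallium addition divided by baseline fluorescence; plate controls were assay buffer only for no effect and full block by chlorpromazine control for full effect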
HEK293 Tl ctr – second check of KCNK9 modulator effects in non-induced HEK293 cells; shares compounds with KCNK9 inh; FluxOR thallium flux; inhibition, % at 10 µM; 4,900 compounds, 40% hits;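 active = thallium signal drop beyond 5 SD of the untreated control mean, on both duplicate plates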;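 also: plate controls were buffer only IC0 wells for no effect and SID17386958 at its maximal inhibitory level for full effect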
Numbers without * were called inactive. An excerpt weighted towards active compounds, which were near 3.7% of everything screened.

Screening O=C(c1ccc(-c2cccc(C(F)(F)F)c2)o1)N1CCN(c2ccccc2O)CC1 returned KCNQ1 inh inactive, KCNK9 inh -8.5*, Kir21 block 1.1, KCNK3 block inactive, hERG rescue -16, KCNQ1 pot inactive, KCNK9 block conf 50%*, Kir21 sel inactive and HEK293 Tl ctr inactive.
`CCOC(=O)[C@H]1[C@H]2COc3ccc(Cl)cc3[C@@H]2N2C(=O)CN(CC3CCCO3)C(=O)[C@@]12C` (stereo partly specified) gave KCNK3 block inactive.
Screening Cc1ccc(NC2CCCN(C(=O)c3cccs3)C2)cc1C (stereo unspecified) returned KCNQ1 inh inactive, KCNK9 inh inactive, Kir21 block -2.2, KCNK3 block inactive, hERG rescue -11, KCNQ1 pot inactive, KCNK9 block conf inactive, Kir21 sel inactive and HEK293 Tl ctr inactive.
`Cc1ccc(S(=O)(=O)N(C)C)cc1NC(=O)C(C)OC(=O)c1cc[n+]([O-])cc1` (stereo unspecified) gave KCNK3 block inactive.
`Brc1cccc(OCCN2CCc3ccccc3C2)c1` gave KCNQ1 inh inactive, KCNK9 inh inactive, Kir21 block 0.76, KCNK3 block inactive, hERG rescue -9, KCNQ1 pot inactive, KCNK9 block conf inactive, Kir21 sel inactive and HEK293 Tl ctr inactive.
Screening CCN(CC)c1ccc(/C=N/N2CCN(Cc3ccccc3Cl)CC2)cc1 returned KCNQ1 inh 6*, KCNK9 inh inactive, Kir21 block -0.71, KCNK3 block inactive, hERG rescue -9, KCNQ1 pot inactive, KCNK9 block conf inactive, Kir21 sel inactive and HEK293 Tl ctr inactive.
`COc1cccc(OC)c1CN1CCCC(C(=O)c2ccccc2SC)C1` (stereo unspecified) gave KCNQ1 inh inactive, KCNK9 inh inactive, Kir21 block -1.9, KCNK3 block inactive, hERG rescue -24, KCNQ1 pot inactive, KCNK9 block conf inactive, Kir21 sel inactive and HEK293 Tl ctr inactive.
Screening CCCCCC(=O)NNC(=O)c1ccc(F)cc1 returned KCNQ1 inh inactive, KCNK9 inh inactive, Kir21 block 0.12, KCNK3 block inactive, hERG rescue -8 and KCNQ1 pot inactive.
For COc1ccc(C(=O)NC2CCc3ccccc32)cc1OC1CCN(C(C)C)CC1 (stereo unspecified) the results were KCNQ1 inh inactive, KCNK9 inh inactive, Kir21 block 0.01, KCNK3 block inactive, hERG rescue -4 and KCNQ1 pot inactive.
COc1ccc2c3n(nc2c1)CCN=C3c1ccc(Cl)cc1 was read as KCNK3 block inactive.
Screening COc1cccc(NC(=O)CSc2nc3scc(C)c3c(=O)[nH]2)c1 returned KCNQ1 inh inactive, KCNK9 inh inactive, Kir21 block -0.17, KCNK3 block inactive, hERG rescue -4 and KCNQ1 pot inactive.
Screening CSCc1cc(N2CCOCC2)nc(SCc2ccc(Cl)c(Cl)c2)n1 returned KCNQ1 inh inactive, KCNK9 inh -9.2*, Kir21 block -1.2, KCNK3 block inactive, hERG rescue -3, KCNQ1 pot inactive, KCNK9 block conf 31%*, Kir21 sel inactive and HEK293 Tl ctr 38%*.
`O=C(COc1ccccc1[N+](=O)[O-])Nc1ccc2oc(=O)ccc2c1` gave KCNQ1 inh inactive, KCNK9 inh -9.6*, Kir21 block 0.26, KCNK3 block inactive, hERG rescue -4, KCNQ1 pot inactive, KCNK9 block conf inactive, Kir21 sel inactive and HEK293 Tl ctr inactive.
`Cc1cc(OCCN2CC(C)OC(C)C2)ccc1[N+](=O)[O-]` (stereo unspecified) gave KCNQ1 inh inactive, KCNK9 inh inactive, Kir21 block -0.34, KCNK3 block inactive, hERG rescue -15 and KCNQ1 pot inactive.
For Fc1ccc(-[n+]2nc(Nc3ccccc3)sc2-c2c3ccccc3cc3ccccc23)cc1 the results were KCNQ1 inh 11*, KCNK9 inh -12*, Kir21 block -1.2, KCNK3 block inactive, hERG rescue -21, KCNQ1 pot inactive, KCNK9 block conf 34%*, Kir21 sel inactive and HEK293 Tl ctr inactive.
Screening C[C@]12CCC(O)CC1CCC1C2CC[C@]2(C)C(c3cc(C(F)(F)F)n[nH]3)CCC12 (stereo partly specified) returned KCNQ1 inh inactive, KCNK9 inh -13*, Kir21 block 2, KCNK3 block inactive, hERG rescue -9, KCNQ1 pot inactive, KCNK9 block conf 33%*, Kir21 sel inactive and HEK293 Tl ctr 63%*.
Screening CCc1ccc2nc(SCC(=O)NCC3CCCO3)c(C#N)cc2c1 (stereo unspecified) returned KCNQ1 inh inactive, KCNK9 inh inactive, Kir21 block 0.15, KCNK3 block inactive, hERG rescue -4, KCNQ1 pot inactive, KCNK9 block conf inactive, Kir21 sel inactive and HEK293 Tl ctr inactive.
Screening CCOC(=O)N1CCc2c(sc3c2c(=O)n(Cc2ccccc2)c(=O)n3Cc2ccccc2F)C1 returned KCNQ1 inh inactive, KCNK9 inh inactive, Kir21 block 0.24, KCNK3 block inactive, hERG rescue -10, KCNQ1 pot inactive, KCNK9 block conf inactive, Kir21 sel inactive and HEK293 Tl ctr inactive.
For O=S(=O)(c1cccc(Cl)c1Cl)N1CCCCC1 the results were KCNQ1 inh inactive, KCNK9 inh inactive, Kir21 block -0.79, KCNK3 block inactive, hERG rescue -18 and KCNQ1 pot inactive.
COC(=O)c1cc2ccsc2n1Cc1nc(-c2ccc(OC)cc2)oc1C was read as KCNQ1 inh inactive, KCNK9 inh -8.4*, Kir21 block 0.21, KCNK3 block inactive, hERG rescue -6, KCNQ1 pot inactive, KCNK9 block conf 40%*, Kir21 sel inactive and HEK293 Tl ctr 52%*.
Screening COc1cccc(N2CCN(C(=O)c3cc4c(s3)CCCCC4)CC2)c1 returned KCNK3 block inactive.

Source: PubChem
